Test results published in ChEMBL document CHEMBL1156742, “Fluorinated rhodacyanine (SJL-01) possessing high efficacy for visceral leishmaniasis (VL)” (J Med Chem, 2010).

How the values were obtained:
[1] = Selectivity ratio of IC50 for rat L6 cells to IC50 for Leishmania donovani MHOM/ET/67/L82; assay type: ADME, cell-based; settings: for selectivity ratio: L6 cells, read-out: Ratio IC50; for Ratio IC50: l6
Method in brief: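 Ratio of the L-6 cytotoxicity IC50 to the IC50 against axenic L. donovani amastigotes.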

L6 = test: Cytotoxicity against rat L6 cells after 72 hrs by Alamar blue assay; assay type: cell-based
Method in brief: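 L-6 myoblasts were grown in RPMI 1640 with L-glutamine and 10% FBS at 37 °C, 5% CO2, seeded at 4×10^4 cells/well. After 24 h they were given serial drug dilutions for 72 h. Alamar blue was added for 2 h, and fluorescence read at ex 536/em 588 nm to give IC50.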

Leishmania donovani [2] = test: Antileishmanial activity against Leishmania donovani MHOM/ET/67/L82 amastigotes infected in syrian golden hamster spleen after 72 hrs; assay type: functional, organism-based
Method in brief: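 Hamster-maintained spleen amastigotes were grown axenically at 37 °C, 5% CO2 in Cunningham SM medium, pH 5.4, with 10% FBS. 10^5 amastigotes per well were exposed to serial drug dilutions for 72 h. Alamar blue (resazurin) was added for 2 h more, and fluorescence read at ex 536/em 588 nm. IC50 was taken from the sigmoidal inhibition curve versus control.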

Leishmania donovani [3] = test: Antileishmanial activity against Leishmania donovani MHOM/ET/67/L82 infected in NMRI mouse macrophage assessed as reduction in parasite burden after 4 days by Giemsa staining; settings: MHOM/ET/67/L82, 4 days
Leishmania donovani [4] = test: Antileishmanial activity against Leishmania donovani MHOM/ET/67/HU3 infected in BALB/c mouse at 2 mg/kg, iv for 5 days from day 7 postinfection measured after 14 days by Giemsa staining; assay type: functional
Method in brief: (§1)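 Female SPF BALB/c mice (6-8 weeks, ~20 g) infected iv via tail vein on day 0 with 1.5×10^7 hamster-spleen-derived amastigotes. Groups of five mice were treated once daily starting day 7. On day 14 the livers were weighed and Giemsa-stained smears prepared. Amastigotes were counted per 500 liver cells and expressed as amastigotes per liver cell × mg liver. % inhibition was calculated versus untreated mice.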

Leishmania donovani [5] = test: Antileishmanial activity against Leishmania donovani MHOM/ET/67/HU3 infected in BALB/c mouse at 50 mg/kg, po for 5 days from day 7 postinfection measured after 14 days by Giemsa staining; assay type: functional; method in brief: as §1
Leishmania donovani [6] = test: Antileishmanial activity against Leishmania donovani MHOM/ET/67/HU3 infected in BALB/c mouse at 50 mg/kg, ip for 5 days from day 7 postinfection measured after 14 days by Giemsa staining; assay type: functional; settings: MHOM/ET/67/HU3, ip, route intraperitoneal; method in brief: as §1
Leishmania donovani [7] = test: Antileishmanial activity against Leishmania donovani MHOM/ET/67/HU3 infected in BALB/c mouse at 4.1 mg/kg, iv for 5 days from day 7 postinfection measured after 14 days by Giemsa staining; assay type: functional; method in brief: as §1
Leishmania donovani [8] = test: Antileishmanial activity against Leishmania donovani MHOM/ET/67/HU3 infected in BALB/c mouse at 1.3 mg/kg, iv for 5 days from day 7 postinfection measured after 14 days by Giemsa staining; assay type: functional; method in brief: as §1
Leishmania donovani [9] = test: Antileishmanial activity against Leishmania donovani MHOM/ET/67/HU3 infected in BALB/c mouse at 0.2 mg/kg, iv for 5 days from day 7 postinfection measured after 14 days by Giemsa staining; assay type: functional; method in brief: as §1
Leishmania donovani [10] = test: Antileishmanial activity against Leishmania donovani MHOM/ET/67/HU3 infected in BALB/c mouse at 12.5 mg/kg, iv for 5 days from day 7 postinfection measured after 14 days by Giemsa staining; assay type: functional; method in brief: as §1
Leishmania donovani [11] = test: Antileishmanial activity against Leishmania donovani MHOM/ET/67/HU3 infected in BALB/c mouse at 1.5 mg/kg, iv for 3 days from day 7 postinfection measured after 14 days by Giemsa staining; assay type: functional; method in brief: as §1
Leishmania donovani [12] = test: Antileishmanial activity against Leishmania donovani MHOM/ET/67/HU3 infected in BALB/c mouse at 0.5 mg/kg, iv for 3 days from day 7 postinfection measured after 14 days by Giemsa staining; assay type: functional; method in brief: as §1
Leishmania donovani [13] = test: Antileishmanial activity against Leishmania donovani MHOM/ET/67/HU3 infected in BALB/c mouse at 15 mg/kg, sc for 5 days from day 7 postinfection measured after 14 days by Giemsa staining; assay type: functional, organism-based; set-up: dose 15 mg/kg; method in brief: as §1
[14] = Leishmania donovani, MHOM/ET/67/L82, Spleen, 72 h

Row | Compound | IC50 (Leishmania donovani [2]; [14]) | selectivity ratio [1] | IC50 (L6; Rattus norvegicus, L6, 72 h) | further results
1 | CCn1c(=O)/c(=C/C=C2\Sc3ccccc3N2C)s/c1=C\c1sc2ccc(F)cc2[n+]1C.CS(=O)(=O)[O-] |  |  |  | Ratio IC50 [1]: 4225; inhibition in vivo at 2 mg/kg (Leishmania donovani [4]): 46.4%; inhibition in vivo at 50 mg/kg (Leishmania donovani [5]): 28%; IC50 (L6; l6): 84.5 µM; IC50 (Leishmania donovani [2]): 0.02 µM
2 | CCn1c(=O)/c(=C/C=c2\nc3c(o2)=CC=CN3C)s/c1=C\c1sc2ccc(F)cc2[n+]1C | 1.04 µM | 27 | 28.5 µM | 
3 | CCCCCCCCCCCCCCCCOP(=O)([O-])OCC[N+](C)(C)C [MILTEFOSINE] | 0.43 µM |  |  | IC50 (Leishmania donovani [3]): 0.811 µM
4 | CN1/C(=C/C=c2\s/c(=C\c3sc4ccc(F)cc4[n+]3C)n(CCO)c2=O)Sc2ccccc21 | 11.7 µM | > 15 | > 169 µM | 
5 | CCN1C(=O)/C(=C/C=C2\Sc3ccccc3N2C)S/C1=N\c1sc2ccc(Cl)cc2[n+]1C | 0.028 µM | 757 | 21.2 µM | inhibition in vivo at 50 mg/kg (Leishmania donovani [6]): 18.2%; IC50 (Leishmania donovani [3]): 0.08 µM
6 | CCn1c(=O)/c(=C/C=C2\Sc3ccccc3N2C)s/c1=C\c1sc2ccc(F)cc2[n+]1C.[Cl-] |  |  |  | inhibition in vivo at 4.1 mg/kg (Leishmania donovani [7]): 97.2%; inhibition in vivo at 1.3 mg/kg (Leishmania donovani [8]): 94.9%; inhibition in vivo at 50 mg/kg (Leishmania donovani [6]): 31.4%; inhibition in vivo at 0.2 mg/kg (Leishmania donovani [9]): 16.1%; Ratio IC50 [1]: > 15000; IC50 (Leishmania donovani [3]): 0.353 µM; inhibition in vivo at 12.5 mg/kg (Leishmania donovani [10]): 95.4%; IC50 (L6; l6): > 174 µM; IC50 (Leishmania donovani [2]): 0.011 µM
7 | CCn1c(=O)/c(=C/C=c2\nc3c(o2)=CC=CN3C)s/c1=C\c1sc2ccccc2[n+]1C | 0.677 µM | 40 | 27.2 µM | 
8 | C[C@@H]1[C@H](O)[C@@H](C)/C=C/C=C/C=C/C=C/C=C/C=C/C=C/[C@H](O[C@@H]2O[C@H](C)[C@@H](O)[C@H](N)[C@@H]2O)C[C@@H]2O[C@](O)(C[C@@H](O)C[C@@H](O)[C@H](O)CC[C@@H](O)C[C@@H](O)CC(=O)O[C@H]1C)C[C@H](O)[C@H]2C(=O)O [AMPHOTERICIN B] |  |  |  | inhibition in vivo at 1.5 mg/kg (Leishmania donovani [11]): 95.5%; inhibition in vivo at 0.5 mg/kg (Leishmania donovani [12]): 78.6%
9 | CCn1c(=O)/c(=C/C=C2\Sc3ccccc3N2C)s/c1=C\c1sc2ccc(F)cc2[n+]1C.O=C([O-])/C=C\C(=O)O |  |  |  | Ratio IC50 [1]: 2870; IC50 (L6; l6): 71.7 µM; IC50 (Leishmania donovani [2]): 0.025 µM
10 | D-gluconic acid, 2,4:2',4'-O-[oxybis-oxidostibylidyne]bis-, trisodium salt, nonahydrate |  |  |  | inhibition (Leishmania donovani [13]): 62%
11 | CCCCN1C=CC=c2o/c(=C/C=c3\s/c(=C\c4sc5ccccc5[n+]4CC)n(CCC)c3=O)nc21 | 0.021 µM | 99 | 2.07 µM | 

More lines, main results first:

Row | IC50 (Leishmania donovani [2]; [14]) | Compound | selectivity ratio [1] | IC50 (L6; Rattus norvegicus, L6, 72 h) | further results
12 | 0.106 µM | CCn1c(=O)/c(=C/C=C2\Sc3ccccc3N2C)s/c1=C\c1sc2ccccc2[n+]1C | 75 | 7.98 µM | 
13 | 0.052 µM | CCN1C(=O)/C(=C/C=C2\Sc3ccccc3N2C)S/C1=N\c1sc2ccccc2[n+]1C | 2990 | 156 µM | IC50 (Leishmania donovani [3]): 4.69 µM
14 | 0.182 µM | CCn1c(=O)/c(=C/N=c2\scc(C)n2C)s/c1=C\c1sc2ccc(F)cc2[n+]1C | 91 | 16.5 µM | 
15 | 2.02 µM | CCn1c(=O)/c(=C/N=c2\ccccn2C)s/c1=C\c1sc2ccc(F)cc2[n+]1C | 16 | 31.7 µM | 
16 | 0.69 µM | CCCN1C=CC=c2o/c(=C/C=c3\s/c(=C\c4sc5ccccc5[n+]4C)n(CC)c3=O)nc21 | 2 | 1.44 µM | 
17 | 0.129 µM | CCn1c(=O)/c(=C/N=c2n(C)c3ccccc3n2C)s/c1=C\c1sc2ccc(F)cc2[n+]1C | 627 | 80.9 µM | 
18 | 0.118 µM | CCn1c(=O)/c(=C/N=c2\sc(C)cn2C)s/c1=C\c1sc2ccc(F)cc2[n+]1C | 88 | 10.4 µM | 
19 | 0.255 µM | CCn1c(=O)/c(=C2\Sc3ccccc3N2C)s/c1=C\c1cccc[n+]1CC | 450 | 115 µM | 
